# Experimental data from ChEMBL document CHEMBL4184298, “Development of Potent Inhibitors of Receptor Tyrosine Kinases by Ligand-Based Drug Design and Target-Biased Phenotypic Screening” (J Med Chem, 2018).
# Active and inactive are the calls of the source. The calls are words filed in the database; no cut-off is given here.
# How the values were obtained:
# [1] = Selectivity ratio of EC50 for human AXL-negative BT474 cells to EC50 for mouse AXL-positive breast cancer cells; assay type: functional
# How it was run: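 AXL− BT474 and AXL+ cells were each dosed with 8-point half-log series (0.03–100 μM) and read by PrestoBlue at day 5 (n = 2). EC50s were fitted for each line, and the ratio is EC50(AXL−)/EC50(AXL+).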
# BT-474 = experiment: Antiproliferative activity against human AXL-negative BT474 cells after 5 days by PrestoBlue assay; assay type: functional, cell-based; settings: BT-474, 120 h
# How it was run: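 8-point half-log dose–response, 0.03–100 μM. Cell viability read with PrestoBlue reagent at day 5. EC50 calculated from the curves. SD from n = 2. Screened alongside an AXL+ line, with foretinib as the positive control.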
# [2] = target: ALK tyrosine kinase receptor (Homo sapiens, UniProt Q9UM73); experiment: Inhibition of wild-type human partial length ALK (I1088 to E1409 residues) expressed in mammalian expression system using poly [Glu, Try] 4:1 as substrate in presence of [gamma-33P]ATP
# ALK tyrosine kinase receptor, sequence (Q9UM73 whole entry, the tested form may be a part): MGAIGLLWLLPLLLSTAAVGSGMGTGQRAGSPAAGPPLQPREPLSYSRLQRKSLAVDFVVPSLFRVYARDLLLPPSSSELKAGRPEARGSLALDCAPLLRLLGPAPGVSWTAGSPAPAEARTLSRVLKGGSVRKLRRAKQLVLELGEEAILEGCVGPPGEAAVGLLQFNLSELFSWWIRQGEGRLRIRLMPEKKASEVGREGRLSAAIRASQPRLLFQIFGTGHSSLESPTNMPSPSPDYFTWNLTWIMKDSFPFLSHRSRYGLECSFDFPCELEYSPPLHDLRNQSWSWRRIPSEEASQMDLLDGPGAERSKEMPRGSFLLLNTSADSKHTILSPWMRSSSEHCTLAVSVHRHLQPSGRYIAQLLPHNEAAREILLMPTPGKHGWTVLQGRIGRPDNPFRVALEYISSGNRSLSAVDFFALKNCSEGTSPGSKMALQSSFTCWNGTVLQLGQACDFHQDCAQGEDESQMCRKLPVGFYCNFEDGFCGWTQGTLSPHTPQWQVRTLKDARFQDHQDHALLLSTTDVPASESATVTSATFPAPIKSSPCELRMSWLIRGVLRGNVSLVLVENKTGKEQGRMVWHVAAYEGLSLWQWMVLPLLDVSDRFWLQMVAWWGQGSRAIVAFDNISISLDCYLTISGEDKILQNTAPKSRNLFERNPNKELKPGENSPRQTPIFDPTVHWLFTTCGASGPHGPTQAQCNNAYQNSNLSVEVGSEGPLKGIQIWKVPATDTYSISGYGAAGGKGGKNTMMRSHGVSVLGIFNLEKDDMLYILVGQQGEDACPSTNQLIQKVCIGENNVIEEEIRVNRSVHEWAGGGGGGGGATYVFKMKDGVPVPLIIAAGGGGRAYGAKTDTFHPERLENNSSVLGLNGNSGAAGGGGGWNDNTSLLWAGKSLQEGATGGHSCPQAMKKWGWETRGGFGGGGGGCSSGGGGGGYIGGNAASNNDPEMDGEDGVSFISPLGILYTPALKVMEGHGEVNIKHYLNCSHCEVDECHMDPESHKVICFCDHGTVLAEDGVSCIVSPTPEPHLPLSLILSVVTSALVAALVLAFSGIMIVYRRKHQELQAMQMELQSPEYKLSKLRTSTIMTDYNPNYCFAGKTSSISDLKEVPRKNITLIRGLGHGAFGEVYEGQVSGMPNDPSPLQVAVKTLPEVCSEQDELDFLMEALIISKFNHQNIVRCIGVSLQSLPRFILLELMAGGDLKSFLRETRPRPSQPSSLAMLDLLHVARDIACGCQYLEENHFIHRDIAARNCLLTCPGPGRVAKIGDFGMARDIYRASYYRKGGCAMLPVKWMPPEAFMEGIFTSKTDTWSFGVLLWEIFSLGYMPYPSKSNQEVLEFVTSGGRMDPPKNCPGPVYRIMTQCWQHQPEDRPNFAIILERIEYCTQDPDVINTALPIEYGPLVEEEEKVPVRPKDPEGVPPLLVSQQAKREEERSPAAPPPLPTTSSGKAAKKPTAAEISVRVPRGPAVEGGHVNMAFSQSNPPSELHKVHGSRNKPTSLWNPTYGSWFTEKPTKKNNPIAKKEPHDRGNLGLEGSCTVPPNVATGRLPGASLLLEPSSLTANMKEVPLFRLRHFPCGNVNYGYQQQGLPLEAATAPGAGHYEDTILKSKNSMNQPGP
# How it was run: (§1)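 Radiometric assay on recombinant kinase: ³³P incorporation into the kinase substrate was measured and activity was expressed relative to a DMSO control.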
# [3] = target: Receptor-type tyrosine-protein kinase FLT3 (Homo sapiens, UniProt P36888, D835Y); experiment: Inhibition of human partial length FLT3 D835Y mutant (Q580 to Y969 residues) expressed in bacterial expression system using poly [Glu, Try] 4:1 as substrate in presence of [gamma-33P]ATP
# How it was run: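 Recombinant kinase assays were run radiometrically by an outside contract service. Activity was read as 33P incorporation into each kinase's substrate and expressed relative to a DMSO control.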
# [4] = target: Epithelial discoidin domain-containing receptor 1 (Homo sapiens, UniProt Q08345); experiment: Inhibition of wild-type human partial length DDR1 (R565 to V876 residues) expressed in bacterial expression system using poly [Glu, Try] 4:1 as substrate in presence of [gamma-33P]ATP; how it was run: as §1
# Epithelial discoidin domain-containing receptor 1, sequence (Q08345 whole entry, the tested form may be a part): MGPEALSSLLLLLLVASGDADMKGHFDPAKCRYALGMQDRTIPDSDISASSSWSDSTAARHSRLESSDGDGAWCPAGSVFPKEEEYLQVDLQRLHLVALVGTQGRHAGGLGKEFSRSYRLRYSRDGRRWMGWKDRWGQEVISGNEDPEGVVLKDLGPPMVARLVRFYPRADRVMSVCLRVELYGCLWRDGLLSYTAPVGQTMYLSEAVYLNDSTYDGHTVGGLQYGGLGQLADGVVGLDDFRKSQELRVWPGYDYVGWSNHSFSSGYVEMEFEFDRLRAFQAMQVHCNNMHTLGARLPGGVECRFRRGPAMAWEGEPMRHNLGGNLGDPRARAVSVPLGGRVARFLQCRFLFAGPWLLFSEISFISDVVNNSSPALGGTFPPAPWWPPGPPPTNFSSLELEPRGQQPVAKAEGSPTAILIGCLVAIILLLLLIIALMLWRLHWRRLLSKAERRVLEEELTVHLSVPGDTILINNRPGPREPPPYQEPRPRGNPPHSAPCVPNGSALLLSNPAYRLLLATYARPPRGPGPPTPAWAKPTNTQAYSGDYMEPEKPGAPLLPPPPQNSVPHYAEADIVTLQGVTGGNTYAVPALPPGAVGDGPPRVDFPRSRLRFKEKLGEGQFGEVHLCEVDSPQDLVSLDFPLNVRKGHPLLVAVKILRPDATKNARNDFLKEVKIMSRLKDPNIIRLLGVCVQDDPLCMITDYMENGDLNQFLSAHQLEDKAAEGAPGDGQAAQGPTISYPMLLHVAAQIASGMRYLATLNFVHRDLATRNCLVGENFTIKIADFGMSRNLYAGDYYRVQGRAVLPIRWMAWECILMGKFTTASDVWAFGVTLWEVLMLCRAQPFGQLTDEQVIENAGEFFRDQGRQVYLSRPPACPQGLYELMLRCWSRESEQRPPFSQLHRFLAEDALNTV
# [5] = target: Platelet-derived growth factor receptor alpha (Homo sapiens, UniProt P16234); experiment: Inhibition of wild-type human partial length PDGFRA (V575 to D1002 residues) expressed in mammalian expression system using poly [Glu, Try] 4:1 as substrate in presence of [gamma-33P]ATP; how it was run: as §1
# Platelet-derived growth factor receptor alpha, sequence (P16234 whole entry, the tested form may be a part): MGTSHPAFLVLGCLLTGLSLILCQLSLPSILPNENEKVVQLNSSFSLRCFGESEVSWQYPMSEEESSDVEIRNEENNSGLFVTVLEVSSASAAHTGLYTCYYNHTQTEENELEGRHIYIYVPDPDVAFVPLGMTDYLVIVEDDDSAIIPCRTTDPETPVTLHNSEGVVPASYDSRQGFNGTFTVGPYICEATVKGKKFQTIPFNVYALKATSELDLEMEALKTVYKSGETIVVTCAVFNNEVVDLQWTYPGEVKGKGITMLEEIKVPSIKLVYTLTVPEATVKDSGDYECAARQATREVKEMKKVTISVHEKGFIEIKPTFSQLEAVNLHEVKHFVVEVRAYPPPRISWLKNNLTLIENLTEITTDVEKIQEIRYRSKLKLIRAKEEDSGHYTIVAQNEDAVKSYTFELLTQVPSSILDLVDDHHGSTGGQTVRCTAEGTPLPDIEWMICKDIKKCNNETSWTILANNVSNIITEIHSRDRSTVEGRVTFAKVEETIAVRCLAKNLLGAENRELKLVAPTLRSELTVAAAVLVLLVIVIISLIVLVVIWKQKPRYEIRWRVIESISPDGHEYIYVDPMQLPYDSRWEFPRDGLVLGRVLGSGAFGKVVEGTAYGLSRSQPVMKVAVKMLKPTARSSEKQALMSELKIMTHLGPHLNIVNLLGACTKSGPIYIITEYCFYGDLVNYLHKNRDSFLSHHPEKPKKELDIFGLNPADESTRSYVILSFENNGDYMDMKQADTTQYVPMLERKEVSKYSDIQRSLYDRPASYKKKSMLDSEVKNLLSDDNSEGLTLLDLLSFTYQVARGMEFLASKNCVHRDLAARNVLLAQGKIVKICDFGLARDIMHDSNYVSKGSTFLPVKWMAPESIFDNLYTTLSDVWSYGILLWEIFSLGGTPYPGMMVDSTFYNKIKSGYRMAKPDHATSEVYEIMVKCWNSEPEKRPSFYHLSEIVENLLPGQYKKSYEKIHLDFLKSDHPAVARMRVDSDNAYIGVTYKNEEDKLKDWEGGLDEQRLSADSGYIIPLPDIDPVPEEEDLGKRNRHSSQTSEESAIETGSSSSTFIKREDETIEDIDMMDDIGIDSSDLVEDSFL
# MV4-11 = experiment: Antiproliferative activity against human MV4-11 cells after 5 days by PrestoBlue assay; assay type: functional, cell-based
Compound,Ratio EC50 [1],EC50 (BT-474) [nM],IC50 [2] [nM],IC50 [3] [nM],IC50 [4] [nM],IC50 [5] [nM],Activity (MV4-11)
CNc1ncc2c(-c3ccc(N4CCNCC4)nc3)nn(CC3CCCC3)c2n1,2,1640,–,–,–,–,–
CNc1ncc2c(-c3ccc(N4CCN(C)CC4)nc3)nn(CC3CCCC3)c2n1,–,–,190,12,100,990,Active
Nc1nc(Nc2ccc3c(c2)CC[C@@H](N2CCCC2)CC3)nn1-c1cc2c(nn1)-c1ccccc1CCC2 [BEMCENTINIB],–,–,530,2,20,20,Active
CNc1ncc2c(-c3ccc(N4CCNCC4)cc3)nn(Cc3cn(Cc4ccccc4)nn3)c2n1,<1,–,–,–,–,–,–
